Reference: ChEMBL document CHEMBL4304782, “Antioxidant, Anti-inflammatory, and Neuroprotective Effects of Novel Vinyl Sulfonate Compounds as Nrf2 Activator” (ACS Med Chem Lett, 2019)
Active and inactive are the calls of the source. No cut-off for these calls is given here.

How the values were obtained:
[1] = tested on: SH-SY5Y; assay: Antioxidant activity in human SH-SY5Y cells assessed as increase in NQO1 level at 0.3 to 3 uM incubated for 6 to 24 hrs by Western blot analysis relative to control; assay type: functional
Method in brief: (§1)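 SH-SY5Y neuroblastoma cells treated for 6 or 24 h, then harvested; NQO1, GCLM, GCLC protein by Western blot with β-actin loading control; at least duplicate cultures, averaged, fold of untreated control ± SEM; paired t test.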

[2] = molecular target: T1, Nuclear factor erythroid 2-related factor 2 (Mus musculus) (UniProt Q60795); assay: Activation of Nrf2 in mouse BV-2 cells assessed as increase in total Nrf2 level at 10 uM by Western blot analysis relative to control; assay type: cell-based
T1 sequence (whole entry): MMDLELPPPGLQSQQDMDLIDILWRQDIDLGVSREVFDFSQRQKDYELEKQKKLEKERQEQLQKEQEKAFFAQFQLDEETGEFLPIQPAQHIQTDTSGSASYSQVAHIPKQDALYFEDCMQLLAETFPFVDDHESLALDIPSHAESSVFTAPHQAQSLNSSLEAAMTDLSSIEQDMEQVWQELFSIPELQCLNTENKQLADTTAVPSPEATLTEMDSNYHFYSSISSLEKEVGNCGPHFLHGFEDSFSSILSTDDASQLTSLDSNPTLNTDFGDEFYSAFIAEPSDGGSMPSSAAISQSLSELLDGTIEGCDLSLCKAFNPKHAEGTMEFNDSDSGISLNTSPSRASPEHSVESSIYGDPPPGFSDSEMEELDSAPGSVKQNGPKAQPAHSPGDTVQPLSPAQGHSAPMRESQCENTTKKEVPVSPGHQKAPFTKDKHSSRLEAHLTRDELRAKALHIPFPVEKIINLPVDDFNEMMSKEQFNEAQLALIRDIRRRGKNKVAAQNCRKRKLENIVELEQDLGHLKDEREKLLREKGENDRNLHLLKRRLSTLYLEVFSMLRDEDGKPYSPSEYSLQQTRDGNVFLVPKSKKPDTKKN
Method in brief: (§2)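 BV-2 microglia treated 0.3–10 μM; Nrf2 measured by Western blot in nuclear extracts and whole-cell lysates; at least duplicate cultures, averaged, expressed as fold of untreated control ± SEM; paired t test.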

[3] = molecular target: T1, Nuclear factor erythroid 2-related factor 2 (Mus musculus); assay: Activation of Nrf2 in mouse BV-2 cells assessed as increase in total Nrf2 level at 0.3 uM by Western blot analysis relative to control; assay type: cell-based; method in brief: as §2
[4] = molecular target: T2, Nuclear factor erythroid 2-related factor 2 (Homo sapiens) (UniProt Q16236); assay: Activation of Nrf2 in human SH-SY5Y cells assessed as increase in GCLC level incubated for 6 to 24 hrs by Western blot analysis; assay type: cell-based; method in brief: as §1
T2 sequence (whole entry): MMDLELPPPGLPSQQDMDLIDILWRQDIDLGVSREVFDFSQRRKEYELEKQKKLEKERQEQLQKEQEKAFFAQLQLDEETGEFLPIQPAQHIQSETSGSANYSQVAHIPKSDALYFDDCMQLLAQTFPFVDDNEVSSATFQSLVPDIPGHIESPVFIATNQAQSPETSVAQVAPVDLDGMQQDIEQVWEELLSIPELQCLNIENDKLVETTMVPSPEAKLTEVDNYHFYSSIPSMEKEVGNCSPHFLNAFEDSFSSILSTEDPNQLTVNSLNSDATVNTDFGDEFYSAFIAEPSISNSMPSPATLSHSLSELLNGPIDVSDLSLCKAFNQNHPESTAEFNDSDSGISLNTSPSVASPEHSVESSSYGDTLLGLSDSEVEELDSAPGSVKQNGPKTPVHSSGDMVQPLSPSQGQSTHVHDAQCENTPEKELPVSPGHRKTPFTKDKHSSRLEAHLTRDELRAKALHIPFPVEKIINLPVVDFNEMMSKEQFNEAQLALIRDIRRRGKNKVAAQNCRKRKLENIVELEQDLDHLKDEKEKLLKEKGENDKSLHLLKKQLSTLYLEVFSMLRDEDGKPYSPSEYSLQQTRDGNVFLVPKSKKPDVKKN

[5] = molecular target: T1, Nuclear factor erythroid 2-related factor 2 (Mus musculus); assay: Activation of Nrf2 in mouse BV-2 cells assessed as increase in total Nrf2 level by Western blot analysis; assay type: cell-based; method in brief: as §2
[6] = tested on: BV-2; assay: Antiinflammatory activity in mouse BV2 cells assessed as reduction in LPS-induced TNF-alpha production incubated for 24 hrs by ELISA; assay type: functional, cell-based
Method in brief: (§3)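 BV-2 cells given compound together with 1 μg/mL LPS for 24 h; mediator levels expressed relative to LPS-stimulated control ± SEM; at least duplicate cultures; paired t test.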

[7] = molecular target: T1, Nuclear factor erythroid 2-related factor 2 (Mus musculus); assay: Activation of Nrf2 in mouse BV-2 cells assessed as increase in HO-1 level at 0.3 to 10 uM incubated for 12 hrs by Western blot analysis relative to control; assay type: cell-based
Method in brief: (§4)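 BV-2 cells treated for 12 h; HO-1, GCLM, GCLC protein by Western blot, normalized to β-actin; at least duplicate cultures, fold induction over untreated control ± SEM; paired t test.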

[8] = molecular target: T1, Nuclear factor erythroid 2-related factor 2 (Mus musculus); assay: Activation of Nrf2 in mouse BV-2 cells assessed as upregulation of GCLM mRNA expression at 1 to 10 uM incubated for 3 hrs by RT-qPCR analysis relative to control; assay type: cell-based
Method in brief: (§5)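 BV-2 cells exposed to a range of concentrations for 3 h; HO-1, GCLM and GCLC mRNA quantified by RT-qPCR, normalized to β-actin; at least duplicate cultures, fold of untreated control ± SEM; paired t test.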

[9] = tested on: Mus musculus; assay: Protection against MPTP-induced DAergic neurotoxicity in C57B/6 mouse model of Parkinson's disease assessed as restoration of TH-positive neurons cell density in striatum at 20 mg/kg, po observed after 7 days by microscopic analysis; assay type: functional, organism-based
Method in brief: (§6)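 MPTP mouse model with 20 mg/kg oral dosing; striatal and substantia nigra sections collected 7 days later and stained for tyrosine hydroxylase; striatal TH density and nigral TH-positive neuron counts; mean ± SEM; one-way ANOVA with Tukey's test.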

[10] = tested on: Mus musculus; assay: Protection against MPTP-induced DAergic neurotoxicity in C57B/6 mouse model of Parkinson's disease assessed as […] at 20 mg/kg, po observed after 7 days by microscopic analysis; assay type: functional, organism-based; method in brief: as §6
[11] = molecular target: T2, Nuclear factor erythroid 2-related factor 2 (Homo sapiens); assay: Activation of Nrf2 in human SH-SY5Y cells assessed as increase in GCLM level at 0.3 to 3 uM incubated for 6 to 24 hrs by Western blot analysis relative to control; assay type: cell-based; method in brief: as §1
[12] = molecular target: T1, Nuclear factor erythroid 2-related factor 2 (Mus musculus); assay: Activation of Nrf2 in mouse BV-2 cells assessed as upregulation of GCLC mRNA expression at 1 to 10 uM incubated for 3 hrs by RT-qPCR analysis relative to control; assay type: cell-based; method in brief: as §5
[13] = tested on: BV-2; assay: Antiinflammatory activity in mouse BV2 cells assessed as reduction in LPS-induced IL-6 production incubated for 24 hrs by ELISA; assay type: functional, cell-based; method in brief: as §3
[14] = tested on: BV-2; assay: Antiinflammatory activity in mouse BV2 cells assessed as reduction in LPS-induced iNOS level at 1 to 10 uM incubated for 6 hrs followed by LPS stimulation for 12 hrs by Western blot analysis; assay type: functional, cell-based
Method in brief: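 BV-2 cells pretreated with compound 6 h, then stimulated with 1 μg/mL LPS for 12 h; protein and mRNA levels quantified relative to LPS-stimulated control; mean ± SD (n = 3); paired t test.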

[15] = tested on: Mus musculus; assay: (§7) Anti-parkinson's activity in MPTP-induced C57Bl/6 mouse model of Parkinson's disease assessed as restoration of turning time at 20 mg/kg, po administered for 3 consecutive days prior and subsequent to MPTP administration (four injections of MPTP, 2 h intervals, 20 mg/kg, i.p. injection by vertical grid test; assay type: functional, organism-based
Method in brief: (§8)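 Mice dosed 20 mg/kg p.o. (or vehicle) for 3 consecutive days before and after MPTP (four i.p. injections, 20 mg/kg, 2 h apart); vertical grid test (turning, descent, total time) and coat-hanger scoring; n = 10–12 per group; mean ± SEM; one-way ANOVA with Tukey's test.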

[16] = Cytotoxicity against mouse BV2 cells assessed as cell viability at 3 uM incubated for 6 hrs by CCK-8 assay relative to control; assay type: cell-based, BV-2; conditions: read-out: Activity
Method in brief: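 BV-2 cells exposed to compound for 6 h, then viability measured; percent survival reported.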

[17] = tested on: Mus musculus; assay: as §7, with “total” for “turning”; assay type: functional, organism-based; method in brief: as §8
[18] = molecular target: T1, Nuclear factor erythroid 2-related factor 2 (Mus musculus); assay: Activation of Nrf2 in mouse BV-2 cells assessed as increase in GCLM level at 0.3 to 10 uM incubated for 12 hrs by Western blot analysis relative to control; assay type: cell-based; method in brief: as §4

fold change (FC) [2]: 6.7
fold change (FC) [3]: 3.3
Activity [4]: Dose-dependent effect
Activity [5]: Dose-dependent effect
fold change (FC) [7]: 10.3
fold change (FC) [8]: 5.3
fold change (FC) [11]: 2.9
fold change (FC) [12]: 2.3
fold change (FC) [18]: 5.6
Compound: COc1ccccc1OS(=O)(=O)/C=C/c1ccccc1Cl
fold change (FC) [1]: 4.7
Activity [6]: Dose-dependent effect
Activity [9]: Active
Activity [10]: Active
Activity [13]: Dose-dependent effect
Activity [14]: Active
Activity [15]: Active
viability at 6 h, 3 µM [16]: 97.6%
Activity [17]: Active
